Paper PMC9302689 (British Journal of Clinical Pharmacology, 2022)
Marks after values point to notes of the source that are not given here.

Columns and labels:
Format in all cases: in vivo, human
[1] = system: healthy male subjects; assay: NeuroCart pupillometry; details: 12-hour post-dose period
Procedure, shortened: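 In healthy men given a single dose or placebo, both eyes were photographed simultaneously with the head in a support. This was done twice pre-dose and at 0.5–10 h post-dose. Change from baseline over 12 h was analysed by MMRM against pooled placebo, with baseline as covariate.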

[2] = system: healthy male subjects; assay: Serum neuro-endocrine hormones; details: for Cortisol (ng/ml), LSM CFB / Cortisol (ng/ml), estimate of difference compared to placebo / Prolactin (ng/ml), LSM CFB / Prolactin (ng/ml), estimate of difference compared to placebo: 2 hours post-dose, serum
Procedure, shortened: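 Serum was sampled pre-dose and at 0.25–36 h after a single dose or placebo in healthy men. Cortisol was measured by validated LC–MS/MS (LLOQ 2.00 ng/mL) and prolactin by time-resolved fluoroimmunoassay (LLOQ 0.260 ng/mL). Values were ln-transformed and analysed by MMRM using the 2-h post-dose data, with baseline as covariate and pooled placebo as reference, then back-transformed.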

[3] = system: healthy male subjects; assay: Orthostatic hypotension
[4] = system: healthy male subjects; assay: NeuroCart saccadic eye movement; details: 12-hour post-dose period
Procedure, shortened: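 Fasted healthy men were tested twice pre-dose and at 0.5–10 h post-dose with the head fixed 58 cm from the screen. Subjects followed a dot jumping about 15 degrees to either side. Fifteen saccades were recorded at random 3–6 s intervals. Peak velocity (deg/s) was averaged over artefact-free saccades. Change from baseline over 12 h was analysed by MMRM against pooled placebo.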

[5] = system: healthy male subjects; assay: NeuroCart smooth pursuit; details: 12-hour post-dose period
Procedure, shortened: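 This used the same head-fixed screen set-up as the saccade test. Subjects tracked a dot moving continuously at 0.3–1.1 Hz in 0.1 Hz steps, twice pre-dose and at 0.5–10 h after a single dose or placebo. Change from baseline over 12 h was analysed by MMRM against pooled placebo, with baseline as covariate.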

CN1CCC23CCCCC2C1Cc1ccc(C(N)=O)cc13 (stereo not drawn) [ALKS 7119, (9α, 13α)‐17‐methylmorphinan‐3‐carboxamide]
Left pupil/iris ratio, LSM CFB ([1]; 3 mg single oral dose): 0.01 | Right pupil/iris ratio, LSM CFB ([1]; 3 mg single oral dose): 0.02 | Left pupil/iris ratio, LSM CFB ([1]; 10 mg single oral dose): 0.04 | Right pupil/iris ratio, LSM CFB ([1]; 10 mg single oral dose): 0.03 | Left pupil/iris ratio, LSM CFB ([1]; 25 mg single oral dose): 0.04 | Right pupil/iris ratio, LSM CFB ([1]; 25 mg single oral dose): 0.03 | Left pupil/iris ratio, LSM CFB ([1]; 50 mg single oral dose): 0.05 | Right pupil/iris ratio, LSM CFB ([1]; 50 mg single oral dose): 0.07 | Left pupil/iris ratio, LSM CFB ([1]; 75 mg single oral dose): 0.04 | Right pupil/iris ratio, LSM CFB ([1]; 75 mg single oral dose): 0.03 | Left pupil/iris ratio, LSM CFB ([1]; 100 mg single oral dose): 0.04 | Right pupil/iris ratio, LSM CFB ([1]; 100 mg single oral dose): 0.05 | Left pupil/iris ratio, LSM CFB ([1]; 125 mg single oral dose): 0.04 | Right pupil/iris ratio, LSM CFB ([1]; 125 mg single oral dose): 0.05 | Left pupil/iris ratio, LSM CFB ([1]; 150 mg single oral dose): 0.03 | Right pupil/iris ratio, LSM CFB ([1]; 150 mg single oral dose): 0.05 | Left pupil/iris ratio, LSM CFB ([1]; 175 mg single oral dose): 0.05 | Right pupil/iris ratio, LSM CFB ([1]; 175 mg single oral dose): 0.06 | Left pupil/iris ratio, LSM CFB ([1]; 200 mg single oral dose): 0.08 | Right pupil/iris ratio, LSM CFB ([1]; 200 mg single oral dose): 0.06 | Cortisol (ng/ml), LSM CFB ([2]; 3 mg single oral dose): −22.9 % change | Cortisol (ng/ml), estimate of difference compared to placebo ([2]; 3 mg single oral dose): −3.6 (−31.1, 34.9) P = .83 % change | Prolactin (ng/ml), LSM CFB ([2]; 3 mg single oral dose): −3.6 % change | Prolactin (ng/ml), estimate of difference compared to placebo ([2]; 3 mg single oral dose): −3.2 (−26.9; 28.3) P = .82 % change | Cortisol (ng/ml), LSM CFB ([2]; 10 mg single oral dose): 8.9 % change | Cortisol (ng/ml), estimate of difference compared to placebo ([2]; 10 mg single oral dose): −31.8 (−51.3; −4.5) P = .03 ^* % change | Prolactin (ng/ml), LSM CFB ([2]; 10 mg single oral dose): −15.3 % change | Prolactin (ng/ml), estimate of difference compared to placebo ([2]; 10 mg single oral dose): 10.1 (−16.9; 45.9) P = .50 % change | Cortisol (ng/ml), LSM CFB ([2]; 25 mg single oral dose): −20.8 % change | Cortisol (ng/ml), estimate of difference compared to placebo ([2]; 25 mg single oral dose): −6.2 (−32.9; 31.3) P = .71 % change | Prolactin (ng/ml), LSM CFB ([2]; 25 mg single oral dose): 8.0 % change | Prolactin (ng/ml), estimate of difference compared to placebo ([2]; 25 mg single oral dose): −13.6 (−34.8; 14.5) P = .31 % change | Cortisol (ng/ml), LSM CFB ([2]; 50 mg single oral dose): 12.7 % change | Prolactin (ng/ml), LSM CFB ([2]; 50 mg single oral dose): 66.0 % change | Cortisol (ng/ml), LSM CFB ([2]; 75 mg single oral dose): 36.5 % change | Cortisol (ng/ml), estimate of difference compared to placebo ([2]; 75 mg single oral dose): −45.5 (−61.1; −23.8) P < .01 ^* % change | Prolactin (ng/ml), LSM CFB ([2]; 75 mg single oral dose): 63.4 % change | Prolactin (ng/ml), estimate of difference compared to placebo ([2]; 75 mg single oral dose): −42.9 (−56.9; −24.3) P < .01 ^* % change | Cortisol (ng/ml), LSM CFB ([2]; 100 mg single oral dose): 70.3 % change | Cortisol (ng/ml), estimate of difference compared to placebo ([2]; 100 mg single oral dose): −56.4 (−68.8; −38.9) P < .01 ^* % change | Prolactin (ng/ml), LSM CFB ([2]; 100 mg single oral dose): 72.0 % change | Prolactin (ng/ml), estimate of difference compared to placebo ([2]; 100 mg single oral dose): −45.8 (−59.1; −28.1) P < .01 ^* % change | Cortisol (ng/ml), LSM CFB ([2]; 125 mg single oral dose): 52.6 % change | Cortisol (ng/ml), estimate of difference compared to placebo ([2]; 125 mg single oral dose): −51.3 (−65.2; −31.8) P < .01 ^* % change | Prolactin (ng/ml), LSM CFB ([2]; 125 mg single oral dose): 28.0 % change | Prolactin (ng/ml), estimate of difference compared to placebo ([2]; 125 mg single oral dose): −27.1 (−45.1; −3.3) P = .03 ^* % change | Cortisol (ng/ml), LSM CFB ([2]; 150 mg single oral dose): 84.4 % change | Cortisol (ng/ml), estimate of difference compared to placebo ([2]; 150 mg single oral dose): −59.7 (−71.2; −43.6) P < .01 ^* % change | Prolactin (ng/ml), LSM CFB ([2]; 150 mg single oral dose): 106.9 % change | Prolactin (ng/ml), estimate of difference compared to placebo ([2]; 150 mg single oral dose): −54.9 (−66.0; −40.2) P < .01 ^* % change | Cortisol (ng/ml), LSM CFB ([2]; 175 mg single oral dose): 53.6 % change | Cortisol (ng/ml), estimate of difference compared to placebo ([2]; 175 mg single oral dose): −51.6 (−65.4; −32.3) P < .01 ^* % change | Prolactin (ng/ml), LSM CFB ([2]; 175 mg single oral dose): 81.7 % change | Prolactin (ng/ml), estimate of difference compared to placebo ([2]; 175 mg single oral dose): −48.7 (−61.3; −32.0) P < .01 ^* % change | Cortisol (ng/ml), LSM CFB ([2]; 200 mg single oral dose): 64.7 % change | Cortisol (ng/ml), estimate of difference compared to placebo ([2]; 200 mg single oral dose): −54.9 (−67.8; −36.9) P < .01 ^* % change | Prolactin (ng/ml), LSM CFB ([2]; 200 mg single oral dose): 111.3 % change | Prolactin (ng/ml), estimate of difference compared to placebo ([2]; 200 mg single oral dose): −55.8 (−66.7; −41.5) P < .01 ^* % change | Serum cortisol, increase vs placebo (estimate of difference) ([2]; from dose levels ≥50 mg): 51.7 % change | Serum prolactin, increase vs placebo (estimate of difference) ([2]; from dose levels ≥50 mg): 77.9 % change | Incidence of orthostatic hypotension ([3]; 200 mg dosing group, three subjects): 37.5% | Incidence of orthostatic hypotension ([3]; all ALKS 7119 dose groups (placebo 15%)): 17.5% | Saccadic peak velocity, LSM CFB ([4]; 3 mg single oral dose): −16.15 deg/s | Saccadic peak velocity, LSM CFB ([4]; 10 mg single oral dose): 1.46 deg/s | Saccadic peak velocity, LSM CFB ([4]; 25 mg single oral dose): 6.12 deg/s | Saccadic peak velocity, LSM CFB ([4]; 50 mg single oral dose): 2.91 deg/s | Saccadic peak velocity, LSM CFB ([4]; 75 mg single oral dose): −5.63 deg/s | Saccadic peak velocity, LSM CFB ([4]; 100 mg single oral dose): 13.25 deg/s | Saccadic peak velocity, LSM CFB ([4]; 125 mg single oral dose): 5.98 deg/s | Saccadic peak velocity, LSM CFB ([4]; 150 mg single oral dose): 18.15 deg/s | Saccadic peak velocity, LSM CFB ([4]; 175 mg single oral dose): 5.26 deg/s | Saccadic peak velocity, LSM CFB ([4]; 200 mg single oral dose): −0.64 deg/s | Smooth pursuit, LSM CFB ([5]; 3 mg single oral dose): −0.26% | Smooth pursuit, LSM CFB ([5]; 10 mg single oral dose): 0.06% | Smooth pursuit, LSM CFB ([5]; 25 mg single oral dose): −1.44% | Smooth pursuit, LSM CFB ([5]; 50 mg single oral dose): −0.03% | Smooth pursuit, LSM CFB ([5]; 75 mg single oral dose): −3.44% | Smooth pursuit, LSM CFB ([5]; 100 mg single oral dose): −0.49% | Smooth pursuit, LSM CFB ([5]; 125 mg single oral dose): −3.82% | Smooth pursuit, LSM CFB ([5]; 150 mg single oral dose): −1.14% | Smooth pursuit, LSM CFB ([5]; 175 mg single oral dose): −1.07% | Smooth pursuit, LSM CFB ([5]; 200 mg single oral dose): 1.24%
